The text below walks through data of ChEMBL document CHEMBL4513216, “Probing the Open Global Health Chemical Diversity Library for Multistage-Active Starting Points for Next-Generation Antimalarials” (ACS Infect Dis, 2020).

Structures are written as SMILES.

The series is described as follows: Toxicity liver stage against HepG2, at 10uM. The class given is cell-based. On the set-up: test concentration 10 uM, cell line HepG2-A16-CD81EGFP. Conditions: human, HepG2-A16-CD81EGFP cells; read-out: INHIBITION
The method in brief: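 Uninfected HepG2-A16-CD81EGFP cells, 3 × 10^3 per well, 1536-well, plated on prespotted compound at 10 μM final, parasite-free screening media added to match infected plates; puromycin 10 μM positive, DMSO 0.5% negative; run in parallel with 48 h PbLuc assay at 37 °C, 5% CO2; viability by CellTiter-Glo luminescence, normalized to controls.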
Take `CC1=Nc2c(c(=O)[nH]n2C(C)C)C(c2ccc3c(c2)n(C)c(=O)n3C)S1` (stereo unspecified): the cytotoxicity at 10 µM was determined as 3.75%.
Next, `Cc1ccc(Cc2cnc(C3CCNCC3)cn2)cc1`: -31.2%; `CCN(CC)C(=O)c1ccc(Cl)c(NC(=O)c2csnn2)c1`: 7.3%; `COc1cccc(-c2cc(C(=O)NCCCC(F)(F)F)[nH]n2)c1`: -13.9%.
In the case of `CCc1nnc(C(C)N(C)Cc2c(C)nn(-c3ccccc3)c2C)o1` (stereo unspecified), the cytotoxicity at 10 µM was -9.85%.
The value for `CCn1cnnc1C1CCN(C(=O)COc2ccccc2)CC1` was 1.3%; that for `CCCc1nc(CN2CCOC(Cn3cncn3)C2)no1` (stereo unspecified) was -7.03%.
With `CCc1cc(NCCc2ccc(O)cc2)n2nccc2n1`, the cytotoxicity at 10 µM is -16.3%.
The value for `Cn1nc(C2CCCNC2)c2c(C(=O)NC3CC3)cc(C3CC3)nc21` (stereo unspecified) was 14.5%; that for `COc1ncccc1C(=O)N1C[C@@H]2COC[C@]2(CN(C)C)C1` was -143%; that for `Cc1cnc(C(=O)N2CCC3(CC2)CC(c2ccccc2)C(=O)N3)cn1` (stereo unspecified) was 4.9%.
Regarding `COCC(NC1CCN(CC(C)C)CC1)c1ccnn1C` (stereo unspecified), the cytotoxicity at 10 µM turned out to be 4.22%.
The value for `COCC(=O)N1CCCC(C(=O)N(C)CCCc2cnn(C)c2)C1` (stereo unspecified) was -137%.
Consider `COc1ccc(C(=O)O)c(OCC(=O)NC(C)c2ccccc2)c1` (stereo unspecified), for which the cytotoxicity at 10 µM turned out to be 1.97%.
As to `N#Cc1ccc(OCC(=O)N2CCCC(n3cccn3)C2)cc1` (stereo unspecified), the cytotoxicity at 10 µM was -2.83%.
For the molecule `Cn1cc(-c2ccnc(NCC3CCN(Cc4ccccc4)C3)n2)cn1` (stereo unspecified), the cytotoxicity at 10 µM was -130%.
The value for `O=C(NCc1nncn1C1CCCCC1)C1CNCCO1` (stereo unspecified) was -2.08%.
`COc1c(CNCC(O)c2cccc(F)c2)c(C)nn1C` (stereo unspecified): the cytotoxicity at 10 µM is -6.41%.
The value for `CCc1nc(C)c(C(=O)N2CCNCC2C(=O)Nc2ccc(C)nc2)o1` (stereo unspecified) was -4%; that for `O=C(C1SCCc2sccc21)N1CC(O)C1` (stereo unspecified) was 9.22%; that for `NC(=O)c1cnn2c1NCC(CNCCOc1ccccc1)C2` (stereo unspecified) was -11.4%.
The value for `COCCOc1ncccc1C(=O)N(C)c1ccc(OC)c(OC)c1` was -46.7%; that for `CC(C)=CCN1C[C@@H]2CC[C@H]1CN(C(=O)Cc1c(C)[nH]c(C)nc1=O)C2` was 2.48%; that for `O=C(c1cc(=O)[nH]c(=O)[nH]1)N1CCCC(CO)(CC2CC2)C1` (stereo unspecified) was -3.02%.
Next, `O=C1[C@H]2CN(Cc3ccoc3)C[C@H]2CN1CCN1CCCC1`: 1.05%.
For `Cc1cc(C)n(Cc2ccc(-c3noc(C(=O)NCCCO)n3)cc2)n1`, the cytotoxicity at 10 µM was -1.49%.
Next, `CC(NC(=O)CCn1cccn1)c1ccc(-n2ccnn2)cc1` (stereo unspecified): -1.99%.
On to `Cc1nn(C)c(Cl)c1CNCc1cccnc1N1CCCCC1`, for which the cytotoxicity at 10 µM is -145%.
The value for `CCC[C@H]1CN(S(=O)(=O)c2ccccc2)C[C@@H]1N` was 1.35%.
Next, `Cc1nn2c(NC(=O)CSc3nccn3C)csc2nc1=O`: 9.71%; `CCN(Cc1cccc(NC(=O)COCCOC)c1)C(C)=O`: -136%; `CC(NC1(CNC(=O)CC(C)(C)C)CCOCC1)c1ccccc1` (stereo unspecified): 8.57%.
For `Cc1cc(C)nc(NC2CCN(CCOC(C)C)CC2)n1`, the cytotoxicity at 10 µM is -10.8%.
Next, `CCn1nc2c(cc1=O)CN(Cc1nc(C)c(C)o1)CC2`: -3.59%; `COCCC(=O)Nc1nccn1Cc1ccc(Br)cc1`: -47.2%; `Cc1cccnc1C(=O)N1CCC(Cc2cnc3[nH]ccc3c2)CC1`: 1.85%.
With `CCC(C)C(=O)Nc1ccc2oc(=O)n(CCN(C)C)c2c1` (stereo unspecified), the cytotoxicity at 10 µM is -14.8%.
Next, `CN(Cc1ccncc1)C(=O)NCc1nnc2n1CCCCC2`: -26%.
Next, `CCc1cnc(CN(C(C)=O)C2CCN(CC3(O)CCCCC3)C2)o1` (stereo unspecified): 0.195%.
The value for `COc1ccc(OC)c(C(C)NC(=O)Nc2nnc(C)s2)c1` (stereo unspecified) was 14.7%; that for `COCc1nc2n(n1)CCCC2Nc1nc(C)ns1` (stereo unspecified) was -3.32%.
As to `CCN1CCOCC12CCN(C(=O)Cc1ccccc1)CC2`, the cytotoxicity at 10 µM was -75.3%.
On to `CO[C@H]1C[C@@H](O)C12CCN(C(=O)CCSCc1ccc(F)cc1)CC2`, for which the cytotoxicity at 10 µM was -5.22%.
As for `NC(=O)CN1C(=O)CO[C@H]2CN(Cc3ccc(Cl)cc3)C[C@H]21`, the cytotoxicity at 10 µM was found to be 13%.
As to `O=C(NCc1ccccc1CN1CCCC1=O)Nc1nncs1`, the cytotoxicity at 10 µM is -2.82%.
Next, `O=C(NCCOc1ccc2c(c1)OCO2)N1CCC1`: -6.24%; `O=C(O)c1cc(NS(=O)(=O)c2ccc(Cl)s2)ccc1N1CCOCC1`: -4.05%.
Take `COCCN1CC[C@H]2CN(c3cc(OC)ncn3)C[C@@H]2C1=O`: the cytotoxicity at 10 µM turned out to be 10.3%.
The value for `CCCc1nnc(N2CCC(C3CCN(C)CC3)CC2)o1` was -11.7%; that for `CC1CCCCN1Cc1ccc(-c2ccccc2C(=O)O)cc1` (stereo unspecified) was 6.74%; that for `COCC(=O)N1CCC(c2cc(C(F)(F)F)c3c(C)noc3n2)CC1` was -28%.
For the molecule `O=C(CCN1CCC(C(=O)c2cc(F)ccc2F)CC1)NC1CC1`, the cytotoxicity at 10 µM was -7.74%.
For the molecule `CCCn1ncc(CN2C[C@@H]3CCCN3C[C@@H]2Cc2ccccc2)c1C`, the cytotoxicity at 10 µM was -8.16%.
For the molecule `COc1ccc2c(ccn2CCC(=O)Nc2nc[nH]n2)c1`, the cytotoxicity at 10 µM was -12.6%.
`CN(Cc1ccsc1)C(=O)c1nc(N2CCCCC2)ncc1Cl`: the cytotoxicity at 10 µM is -27.4%.
The value for `COc1ccc(C2SCC(=O)N2c2ncc(C)s2)cc1` (stereo unspecified) was 8.45%.
The value for `COCCO[C@@H]1C[C@H]2CN(C(=O)c3ccc(C)nc3)CCN2C1` was -2.2%; that for `COCCNC(=O)[C@H]1C[C@@H]2CCN(c3ncccn3)C[C@H]2O1` was -17.1%; that for `CN(C)S(=O)(=O)N1CC[C@]2(O)CCN(c3nccs3)C[C@@H]2C1` was -13%.
With `CCOCc1nn(CC2CC2)c2c1CN(Cc1ccco1)CC2`, the cytotoxicity at 10 µM turned out to be 2.7%.
The value for `Cc1cn2nc(N3CCCC3Cn3cncn3)sc2n1` (stereo unspecified) was -18.3%.
The value for `COCCNS(=O)(=O)c1cccc2c1CN(C(=O)c1cnccn1)CC2` was -0.432%; that for `CCOCCn1nc(C)cc1C(=O)N1CC[C@](O)(CC)[C@H](O)C1` was -3%.
Take `O=C(NCc1ccccc1)C1=NOC2(CCNC2)C1` (stereo unspecified): the cytotoxicity at 10 µM is 0.213%.
Next, `O=C(NCc1cccs1)[C@@H]1CC[C@@H]2[C@@H](CCN2C2CCOCC2)O1`: 0.37%.
The value for `COCC(=O)N1CCCCC1c1nc(C)c2c(n1)N(CC1CC1)C(=O)C2` (stereo unspecified) was 10.5%; that for `CN1CCCC2(CCN(c3cccc(C#N)n3)C2)C1=O` (stereo unspecified) was 3.61%.
With `CCN1CCN(Cc2nc(Cc3ccccc3)n[nH]2)CC1`, the cytotoxicity at 10 µM was -9.34%.
Next, `CC(C)c1nsc(NC2CC(=O)N(C(C)(C)C)C2)n1` (stereo unspecified): 5.09%.
Next, `N#Cc1ccc(OCCN2CCNC(=O)C2c2cccs2)cc1` (stereo unspecified): -2.62%.
Regarding `COc1ccc(NC(=O)C2OC(c3cccs3)=NN2C(C)=O)cc1` (stereo unspecified), the cytotoxicity at 10 µM was -1.6%.
The value for `Cn1nc(C(=O)N2CC(Oc3nc4c(Cl)cccc4s3)C2)ccc1=O` was 1.48%; that for `CC(C)c1noc(CCCC(=O)N2CCN(Cc3cccnc3)CC2)n1` was -2.96%.
The value for `O=C(Nc1ccc(-n2cncn2)nc1)N(CC1CCOC1)C1CC1` (stereo unspecified) was -9.2%.
For `Cc1nc(NCCSc2cnn[nH]2)c2cccnc2n1`, the cytotoxicity at 10 µM is 2.98%.
Next, `C[C@H](CCO)NS(=O)(=O)c1ccc(Br)cn1`: -8.63%; `CCn1nc2c(cc1=O)CN(Cc1nc3ccccc3o1)CC2`: -8.9%.
Take `CN(C)CCN1CCc2c(nnn2C)C1COCc1ccccc1` (stereo unspecified): the cytotoxicity at 10 µM is -90.3%.
The value for `COc1cccc(CN2C[C@H]3CC[C@H]2C3)c1OCCN1CCOCC1` was 0.101%; that for `CC(=O)N1CC=C(n2c(=O)[nH]c3ccccc32)CC1` was 1.73%.
Next, `Cc1c(CNC(=O)Nc2cccc3c2CCN3C)cnn1C`: -1.02%; `Cn1nccc1CN1CCOC(c2cccc(-c3cncnc3)n2)C1` (stereo unspecified): 0.88%; `CCCn1ccnc1CN1C[C@@H](CN2CCCCC2)[C@@H](CO)C1`: 0.945%.
Next, `Cc1ccsc1CNC1CCCc2c1cnn2C` (stereo unspecified): 2.27%; `COc1ccccc1CC(=O)NS(C)(=O)=O`: -7.31%; `COCC(=O)N1CCN(C(C)C(=O)NC(C)C)CC1` (stereo unspecified): 1.06%.
Turning to `CN(Cc1ccon1)C1CCN(c2cccc(-c3cscn3)c2)CC1`, the cytotoxicity at 10 µM is -3.96%.
Regarding `CO[C@H]1CN(C(=O)c2ccc(-c3cc[nH]n3)cc2)CC[C@H]1N`, the cytotoxicity at 10 µM is 5.29%.
Take `O=C(NC1(c2nccs2)CCCC1)c1[nH]nc(C2CC2)c1Cl`: the cytotoxicity at 10 µM was -24.6%.
Next, `Cc1ccc(NC(=O)N(C)Cc2cnn(C)c2)c(C)c1`: -10.7%.
Turning to `CCc1ncc2c(n1)CN(c1nc(C)ccc1C(=O)O)C2`, the cytotoxicity at 10 µM worked out at 8.25%.
On to `COC(=O)CNC(=O)CSCc1nc(O)c2cc(C(C)C)sc2n1`, for which the cytotoxicity at 10 µM came to 7.72%.
The value for `Cc1ccc(CN2CCCC(c3nnc(CN4CCCCC4)n3C)C2)s1` (stereo unspecified) was -2.46%.
`Cn1nnc2c1C(COCC1CC1)CN(C(=O)Cc1cccs1)C2` (stereo unspecified): the cytotoxicity at 10 µM amounted to 3.88%.
Consider `Cc1cnn(CC2CN(Cc3noc(C4CC4)n3)CCO2)c1` (stereo unspecified), for which the cytotoxicity at 10 µM was -11.4%.
Next, `NC(=O)CCC1CCCN(Cc2cnc(N3CCCCC3)nc2)C1` (stereo unspecified): -11.1%.
